Among the data in PubChem BioAssay AID2805 (Sanford-Burnham Center for Chemical Genomics, 2010) are activation factor values, retold here.

In all, about 330,000 compounds went through this assay and about 780 (0.24%) were called active.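 Rule for the calls: active = activation factor of at least 2 at 20 µM; inactive = the rest.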 For the sample, actives were picked, then their nearest neighbours and some compounds at random.

For this assay, the system named is intestinal alkaline phosphatase [Mus musculus]. Nature of the assay: activators of mouse IAP, primary screen, biochemical, luminescence, uHTS (AID 2805). The settings on record: muIAP, CDP-Star luminescence, 30 min; at 10 µM; stronger effect = higher value; 1 = vehicle-only enzyme signal, 0 = enzyme-free wells. The gist of the method:
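System: Mouse IAP enzyme | Also added: CDP-Star substrate | Dosing: Compounds dispensed in DMSO | Schedule: 30 min enzyme-substrate-compound incubation at room temperature | Technique: Chemiluminescence readout | Control set: DMSO-only wells and no-enzyme negative control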
For the compound `CCN(C[C@H]1N[C@@](CC)(C(=O)OC)[C@H]2C(=O)N(Cc3ccccc3)C(=O)[C@@H]12)S(=O)(=O)c1ccc(C(F)(F)F)cc1`, the activation factor is 1.06 (inactive).
With `O=C(CCc1ccc(S(=O)(=O)NC2CCCCC2)cc1)NCc1ccccc1`, the activation factor was 1.18 (inactive).
For `Cc1ccc(CN(C)Cc2cc(=O)oc3cc(C)c(Cl)cc23)cc1`, the activation factor is 0.989 (inactive).
As to `C=CCOc1cccc(C2NC(=O)c3ccccc3O2)c1` (stereo not drawn), the activation factor was 1.01 (inactive).
For `C#CCOCCOCCOCCNc1nc(N2CCN(C(=O)CCCCCCCCCCNC(=O)[C@H]([C@@H](C)CC)n3cc(CCCCN=C(N)N)nn3)CC2)nc(N2CCN(C(=O)CCCCCCCCCCNC(=O)[C@H](CO)n3cc(CCCSC)nn3)CC2)n1`, the activation factor is 12.7 (active).
On to `CCOc1ccccc1C(=O)NC1CC2CCCC(C1)N2Cc1ccccc1` (stereo not drawn), for which the activation factor is 0.947 (inactive).
Regarding `N=c1c2c(-c3ccccc3)c(-c3ccccc3)n(Cc3ccccc3)c2ncn1CCCO`, the activation factor was 0.982 (inactive).
As to `CCCn1nnnc1NC(=O)COc1ccc(Cl)cc1C`, the activation factor is 0.94 (inactive).
Take `Cc1cc(NC(=O)Nc2ccc(Cl)cc2)n(-c2ccccc2)n1`: the activation factor was 2.3 (active).
As for `S=C(NCc1cccs1)Nc1ccc(Cl)cc1`, the activation factor is 1.5 (inactive).
As to `Cc1ccc(NC(=S)Nc2ccc(F)cc2)cc1`, the activation factor is 1.03 (inactive).
For the compound `CN(c1cccc(NC(=O)c2ccc(CN3CCc4ccccc4C3)cc2)c1)S(C)(=O)=O`, the activation factor was 1.06 (inactive).
The figure for `COc1ccc(NC(=O)c2cn(-c3ccccc3)nc2SC)cc1` is 3.32 (active); for `COc1ccc(-n2nc(C(=O)NCC(=O)N3CCN(c4ccccc4OC)CC3)c3ccccc3c2=O)c(OC)c1` it is 1.03 (inactive); for `C=C(Br)Cn1c(CCCC)nc2ccccc21` it is 0.968 (inactive).
With `COCc1cc(=O)n2[nH]c(C)c(-c3ccccc3)c2n1`, the activation factor was 1.04 (inactive).
For the compound `C#CCOCCOCCOCCNc1nc(N2CCN(C(=O)CCCCCCCCCCNC(=O)Cn3cc(CCCCCN)nn3)CC2)nc(N2CCN(C(=O)CCCCCCCCCCNC(=O)[C@H](CO)n3cc(CCCSC)nn3)CC2)n1`, the activation factor was 2.45 (active).
With `CC(CNC(=O)c1ccc(N)cc1)NC(=O)c1ccc(N)cc1` (stereo not drawn), the activation factor was 1.09 (inactive).
On to `C[N+]1(CC(O)COc2ccccc2)CCN(C(=O)c2ccc([N+](=O)[O-])cc2)CC1` (stereo not drawn), for which the activation factor was 0.943 (inactive).
As for `COc1cccc(NC(=O)C2c3cc(OC)c(OC)cc3C(=O)N(C)C2c2cccnc2)c1` (stereo not drawn), the activation factor is 0.967 (inactive).
As to `COc1cc(NC(=O)C2=CC(c3ccc(C)cc3)=NS(=O)(=O)N2C)cc(OC)c1OC`, the activation factor is 0.84 (inactive).
Take `C[C@H](CO)N1C[C@H](C)[C@@H](CN(C)C(=O)Nc2ccc3c(c2)OCO3)Oc2c(cccc2N(C)C)C1=O`: the activation factor is 0.974 (inactive).
In the case of `CC1(C)CC(=O)c2sc(N)nc2C1`, the activation factor was 0.979 (inactive).
On to `Cn1cccc1C(C#N)c1ccccc1C#N` (stereo not drawn), for which the activation factor is 0.962 (inactive).
Turning to `COc1ccccc1-c1nn(Cc2ccccc2)cc1C(=O)N1CCN(c2ncccn2)CC1`, the activation factor is 0.95 (inactive).
For the compound `O=C(Nc1cccc(F)c1)NC1CCCc2ccccc21` (stereo not drawn), the activation factor is 0.963 (inactive).
The figure for `C#CCOCCOCCOCCNc1nc(N2CCN(C(=O)[C@H](C(C)C)n3cc(CCO)nn3)CC2)nc(N2CCN(C(=O)[C@H]([C@@H](C)CC)n3cc(CCCN=C(N)N)nn3)CC2)n1` is 1 (inactive); for `COC(=O)Cc1ccc(NC(=S)NCc2ccc(Cl)cc2)cc1` it is 1.52 (inactive); for `CCCCCCC12CCC(C(=O)O)(CC1)CC2` it is 1.01 (inactive).
With `Cc1cc(NC(=O)CCC(=O)N(CC(=O)NCC2CCCO2)c2ccccc2C)no1` (stereo not drawn), the activation factor was 0.924 (inactive).
Regarding `COc1cc(NC(=O)NCC2CCN(Cc3ccc(C)cc3)CC2)cc(OC)c1OC`, the activation factor was 2.24 (active).
The figure for `N#CCCCn1c(O)c(N=NC(=O)C(O)c2ccccc2)c2ccccc21` (stereo not drawn) is 0.987 (inactive).
For `CC(C)(C)NS(=O)(=O)c1ccc(NC(=O)NC2CCCCC2)cc1`, the activation factor was 1.7 (inactive).
As for `COc1ccc(CN2CCC(n3nccc3NC(=O)CCCc3ccccc3)CC2)cc1C`, the activation factor is 2.47 (active).
For the compound `O=C(Nc1cccc(-c2cscn2)c1)C1CCN(Cc2ccsc2)CC1`, the activation factor is 1.47 (inactive).
Regarding `COC(=O)CNC(=O)c1ccc2c(c1)S(=O)(=O)c1ccccc1C2=O`, the activation factor is 1.01 (inactive).
`Cc1ccc(C)c(NC(=S)NNC(=S)Nc2ccc(C(C)C)cc2)c1`: the activation factor was 0.941 (inactive).
On to `Cc1cccc(CN2CCC(CNC(=O)Nc3ccc(F)c(Cl)c3)CC2)c1`, for which the activation factor was 3.26 (active).
On to `CCN(CC)N=Nc1cccc(NC(C)=O)c1`, for which the activation factor was 0.943 (inactive).
On to `Cc1ccc(NC(=O)Nc2ccccc2)c(Br)c1`, for which the activation factor was 1.26 (inactive).
On to `C#CCOCCOCCOCCNc1nc(N2CCN(C(=O)Cn3cc(CCCCN)nn3)CC2)nc(N2CCN(C(=O)[C@H](CCCCN)n3cc(CCC(=O)O)nn3)CC2)n1`, for which the activation factor was 0.948 (inactive).
For the compound `CCOc1ccc(C(CC(=O)O)NC(=O)C23CC4CC(CC(C4)C2)C3)cc1OC` (stereo not drawn), the activation factor was 1.06 (inactive).
With `OCCCN1c2ccccc2Nc2nnc(-c3ccccc3)cc21`, the activation factor was 2.5 (active).
`CC(NC(=S)Nc1ccc(S(N)(=O)=O)cc1)c1ccc2c(c1)OCO2` (stereo not drawn): the activation factor is 1.52 (inactive).
Take `CCn1nnc2cc(C(=O)Nc3ccc(C(=O)OC(C)C)cc3)ccc21`: the activation factor is 0.97 (inactive).
For `C=CCCC(=O)Nc1nc(C)c(-c2csc(Nc3ccc(Cl)cc3)n2)s1`, the activation factor was 0.878 (inactive).
Take `Cc1cccc(NC(=O)Nc2cccc(Oc3c(F)c(F)c(F)c(F)c3F)c2)c1`: the activation factor was 3.37 (active).
As to `Cc1ccc(NC(=O)Nc2cc(-c3ccccc3)nn2C)cc1Cl`, the activation factor is 1.48 (inactive).
Regarding `CCOC(=O)c1cc(C)sc1NC(=O)C1CCC1`, the activation factor was 1.01 (inactive).
On to `CC(C)S(=O)(=O)c1csc(NC(=O)Nc2ccc(Cl)cc2)c1Cl`, for which the activation factor was 2.9 (active).
The figure for `CC1(C)Cc2cccc(OCC(=O)N3CCN(c4ccc([N+](=O)[O-])cc4)CC3)c2O1` is 0.924 (inactive); for `CC(=O)N1CCC(N(C(=O)Nc2ccc(Cl)cc2)C(C)C)CC1` it is 1.1 (inactive).
The result for `CC(=O)Nc1ccc(NC(=O)CC2CCCC2)cc1` reads 1.03 (inactive).
